Data set [1] has as its target T1, Signal transducer and activator of transcription 6 (Homo sapiens) (UniProt P42226).
T1 sequence (whole entry): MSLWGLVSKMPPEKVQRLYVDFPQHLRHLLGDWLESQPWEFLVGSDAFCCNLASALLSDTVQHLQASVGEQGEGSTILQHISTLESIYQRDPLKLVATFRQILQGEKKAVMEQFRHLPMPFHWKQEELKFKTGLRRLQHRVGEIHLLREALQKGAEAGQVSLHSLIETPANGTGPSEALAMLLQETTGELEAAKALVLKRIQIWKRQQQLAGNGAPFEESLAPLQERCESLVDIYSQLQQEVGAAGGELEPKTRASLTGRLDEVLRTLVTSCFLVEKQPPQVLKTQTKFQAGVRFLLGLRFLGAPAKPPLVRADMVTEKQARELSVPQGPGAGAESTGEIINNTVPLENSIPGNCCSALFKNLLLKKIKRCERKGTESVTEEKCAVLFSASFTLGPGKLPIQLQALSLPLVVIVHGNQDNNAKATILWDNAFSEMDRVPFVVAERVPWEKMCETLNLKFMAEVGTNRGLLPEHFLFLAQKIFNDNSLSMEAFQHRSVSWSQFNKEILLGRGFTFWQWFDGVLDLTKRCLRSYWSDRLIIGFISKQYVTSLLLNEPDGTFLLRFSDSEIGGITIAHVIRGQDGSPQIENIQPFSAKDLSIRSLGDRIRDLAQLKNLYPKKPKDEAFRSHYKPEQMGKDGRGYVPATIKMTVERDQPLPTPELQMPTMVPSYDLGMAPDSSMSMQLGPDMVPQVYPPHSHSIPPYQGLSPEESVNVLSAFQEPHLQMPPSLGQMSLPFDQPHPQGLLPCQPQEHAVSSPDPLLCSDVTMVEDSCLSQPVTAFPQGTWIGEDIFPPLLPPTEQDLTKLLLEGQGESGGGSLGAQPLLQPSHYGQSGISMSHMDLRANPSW
As to the kind of experiment: Induction of STAT6 degradation in human SU-DHL-1 cells at 0.25 to 100 uM incubated for 14 hrs by Western blot analysis. It is filed as cell-based. The conditions noted are these: dose 0.25-100 µM.

The target of data set [2] is T2, Signal transducer and activator of transcription 5A (Homo sapiens) (UniProt P42229).
T2 sequence (whole entry): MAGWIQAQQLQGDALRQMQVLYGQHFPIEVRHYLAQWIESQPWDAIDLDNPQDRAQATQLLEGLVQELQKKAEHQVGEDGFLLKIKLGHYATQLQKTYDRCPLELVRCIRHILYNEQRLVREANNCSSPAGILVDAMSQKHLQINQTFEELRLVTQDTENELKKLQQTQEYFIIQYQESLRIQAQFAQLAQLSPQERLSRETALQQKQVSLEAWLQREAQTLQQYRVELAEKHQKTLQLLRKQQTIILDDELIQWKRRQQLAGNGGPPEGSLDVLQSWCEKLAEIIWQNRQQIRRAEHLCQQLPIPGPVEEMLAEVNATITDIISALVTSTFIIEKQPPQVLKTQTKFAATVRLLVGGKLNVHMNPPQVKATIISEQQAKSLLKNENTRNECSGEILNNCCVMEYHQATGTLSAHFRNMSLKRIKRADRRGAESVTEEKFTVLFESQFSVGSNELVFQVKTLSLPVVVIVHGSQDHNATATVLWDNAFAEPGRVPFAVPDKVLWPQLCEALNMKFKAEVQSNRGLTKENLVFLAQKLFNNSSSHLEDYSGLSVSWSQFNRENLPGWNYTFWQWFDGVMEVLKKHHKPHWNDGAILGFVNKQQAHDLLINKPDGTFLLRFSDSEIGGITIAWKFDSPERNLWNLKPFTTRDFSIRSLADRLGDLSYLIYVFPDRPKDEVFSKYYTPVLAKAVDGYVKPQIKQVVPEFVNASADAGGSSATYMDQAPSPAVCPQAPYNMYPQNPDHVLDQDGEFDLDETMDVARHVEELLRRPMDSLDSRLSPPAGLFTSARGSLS
As to the kind of experiment: Induction of STAT5 degradation in human SU-DHL-1 cells at 0.25 to 100 uM incubated for 14 hrs by Western blot analysis. In kind it is cell-based. Particulars: dose 0.25-100 µM.

Data set [3] in a line: Antiproliferative activity against human MOLM-16 cells assessed as cell growth inhibition incubated for 4 days by CellTiter-Glo asssay. In kind it is functional, cell-based. Particulars: MOLM16, 96 h. The gist of the method: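 Growth inhibition tested in MOLM-16 acute leukemia and SU-DHL-1 and SUP-M2 lymphoma cell lines.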
Data set [4] addresses Signal transducer and activator of transcription 3 (Homo sapiens, UniProt P40763). Put plainly: Binding affinity to recombinant STAT3 (unknown origin) assessed as inhibition constant incubated for 1 hr by fluorescence polarization assay. The gist of the method: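 Competitive fluorescence-polarization binding assay with recombinant human STAT3 protein. Ki derived from competitive binding curves.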

Data set [5] can be described thus: Drug uptake in SCID mouse xenografted with human MOLM16 cells assessed as drug level in plasma at 50 mg/kg, iv measured after 1 hrs by LC-MS/MS. It is filed as ADME, organism-based. The procedure, abridged: (§1)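 SCID mice bearing MOLM-16 xenografts given a single iv dose of 50 mg/kg. Concentrations of parent and hydrolysis product measured in plasma (ng/mL) and tumor tissue (ng/g) at 1, 6 and 24 h.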

A short description of data set [6]: Drug uptake in SCID mouse xenografted with human MOLM16 cells assessed as drug level in plasma at 50 mg/kg, iv measured after 6 hrs by LC-MS/MS. In kind it is ADME, organism-based. The procedure, abridged:
as §1

The nature of data set [7]: Drug uptake in SCID mouse xenografted with human MOLM16 cells assessed as drug level in plasma at 50 mg/kg, iv measured after 24 hrs by LC-MS/MS. In kind it is ADME, organism-based. The gist of the method:
as §1

Data set [8] is described as follows: Drug uptake in SCID mouse xenografted with human MOLM16 cells assessed as drug level in tumor tissue at 50 mg/kg, iv measured after 1 hrs by LC-MS/MS. In kind it is ADME, organism-based. Particulars: read-out: Drug uptake. The procedure, abridged: as §1
The nature of data set [9]: Drug uptake in SCID mouse xenografted with human MOLM16 cells assessed as drug level in tumor tissue at 50 mg/kg, iv measured after 6 hrs by LC-MS/MS. It is filed as ADME, organism-based. The conditions noted are these: read-out: Drug uptake. The gist of the method: as §1
Data set [10] in a line: Drug uptake in SCID mouse xenografted with human MOLM16 cells assessed as drug level in tumor tissue at 50 mg/kg, iv measured after 24 hrs by LC-MS/MS. In kind it is ADME, organism-based. The conditions noted are these: read-out: Drug uptake. The procedure, abridged:
as §1

pIC50, pKi: −log10 of the molar value. Activity calls are given as the source filed them. The calls are words filed in the database; no cut-off is given here.

Sequence of Signal transducer and activator of transcription 3 (P40763 whole entry): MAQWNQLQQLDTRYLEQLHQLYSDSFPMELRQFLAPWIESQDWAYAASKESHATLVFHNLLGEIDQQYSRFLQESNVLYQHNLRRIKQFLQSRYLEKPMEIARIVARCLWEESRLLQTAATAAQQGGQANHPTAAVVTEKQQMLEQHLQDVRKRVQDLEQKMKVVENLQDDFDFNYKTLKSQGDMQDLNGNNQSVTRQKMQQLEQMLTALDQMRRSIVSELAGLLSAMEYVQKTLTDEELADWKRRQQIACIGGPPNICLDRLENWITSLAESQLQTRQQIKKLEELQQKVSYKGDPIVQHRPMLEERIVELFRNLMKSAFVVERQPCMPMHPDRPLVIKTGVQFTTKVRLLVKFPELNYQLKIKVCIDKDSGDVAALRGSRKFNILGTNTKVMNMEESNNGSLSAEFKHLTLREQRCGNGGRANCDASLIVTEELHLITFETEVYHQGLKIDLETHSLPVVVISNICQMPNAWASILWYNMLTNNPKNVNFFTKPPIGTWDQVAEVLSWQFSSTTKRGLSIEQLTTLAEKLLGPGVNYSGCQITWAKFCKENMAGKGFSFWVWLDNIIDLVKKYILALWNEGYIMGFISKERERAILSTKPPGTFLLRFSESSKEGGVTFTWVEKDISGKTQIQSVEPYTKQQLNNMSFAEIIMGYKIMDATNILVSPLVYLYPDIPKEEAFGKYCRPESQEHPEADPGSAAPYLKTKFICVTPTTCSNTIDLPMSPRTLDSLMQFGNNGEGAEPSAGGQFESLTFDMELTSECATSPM

Take `NC(=O)CC[C@H](NC(=O)[C@@H]1CC[C@@H]2CCN(C(=O)CCCCCC#Cc3cccc4c3CN(C3CCC(=O)NC3=O)C4=O)C[C@H](NC(=O)c3cc4cc(C(=O)P(=O)(O)O)ccc4[nH]3)C(=O)N21)C(=O)NC(c1ccccc1)c1ccccc1` (some centres undefined): the result in [1] and in data set [2] was inactive. Also, the pIC50 in [3] is 6.77. In addition, the pKi in [4] is 8.29. Besides, the concentration at 1 h in [5] worked out at 85500 ng/mL; in data set [8] it was 16200 ng/g. Besides, the concentration at 6 h worked out at 49200 ng/mL in [6] and 4780 ng/g in data set [9]. Moreover, the concentration at 24 h in data set [7] came out at 1360 ng/mL; in [10] it was 1800 ng/g.

For the molecule `NC(=O)CC[C@H](NC(=O)[C@@H]1CC[C@@H]2CCN(C(=O)CCCCCC#Cc3cccc4c3CN(C3CCC(=O)NC3=O)C4=O)C[C@H](NC(=O)c3cc4cc(C(F)(F)P(=O)(O)O)ccc4[nH]3)C(=O)N21)C(=O)NC(c1ccccc1)c1ccccc1` (some centres undefined), in [3], the pIC50 is 6.74. Besides, the pKi in data set [4] is 7.93. Also, the concentration at 1 h came out at 103000 ng/mL in [5] and 7720 ng/g in data set [8]. For the same molecule, the figures for the concentration at 6 h in [6] and in data set [9] were 1300 ng/mL and 580 ng/g, respectively. Also, the concentration at 24 h in [7] was 58 ng/mL; in data set [10] it was 275 ng/g.

On to `CC(=O)N1CC[C@H]2CC[C@@H](C(=O)N[C@@H](CCC(N)=O)C(=O)NC(c3ccccc3)c3ccccc3)N2C(=O)[C@@H](NC(=O)c2cc3cc(C(F)(F)P(=O)(O)O)ccc3[nH]2)C1`, for which the outcome in data set [1] and in [2] was inactive. The pIC50 in [3] was less than 5.00.

Regarding `CC(=O)N1CC[C@H]2CC[C@@H](C(=O)N[C@@H](CCC(N)=O)C(=O)NC(c3ccccc3)c3ccccc3)N2C(=O)[C@@H](NC(=O)c2cc3cc(C(=O)P(=O)(O)O)ccc3[nH]2)C1`, the result in [1] and in [2] was inactive. Besides, in [3], the pIC50 was less than 5.00.
